# The source made the active and inactive calls. The rule behind the calls is not given here.
# Key:
# [1] = Antiproliferative activity against human BXD-1425EPN cells assessed as reduction in cell viability incubated for 144 hrs by MTT assay; type: functional, cell-based
# Outline: (§1)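 Ependymoma cells were seeded in 96-well plates and left overnight, then given decitabine or DMSO vehicle. Decitabine was replenished at 24 and 48 hrs, and MTT viability was read 144 hrs after the start. BXD-1425EPN and DKFZ-EP1 were grown in DMEM with 10% FBS; EPN1, EPN8, EPN9 and EPN10 in DMEM with 15% FBS. Triplicates, three independent repeats, % viable versus vehicle; IC50 estimated from dose-response curves.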
# [2] = Antiproliferative activity against human DKFZ-EP1 cells assessed as reduction in cell viability incubated for 144 hrs by MTT assay; type: functional, cell-based; settings: DKFZ-EP1, 144 h; outline: as §1
# [3] = Antiproliferative activity against human EPN1 cells assessed as reduction in cell viability incubated for 144 hrs by MTT assay; type: functional, cell-based; settings: EPN1, 144 h; outline: as §1
# [4] = Antiproliferative activity against human EPN8 cells assessed as reduction in cell viability incubated for 144 hrs by MTT assay; type: functional, cell-based; settings: EPN8, 144 h; outline: as §1
# [5] = Antiproliferative activity against human EPN9 cells assessed as reduction in cell viability incubated for 144 hrs by MTT assay; type: functional, cell-based; settings: EPN9, 144 h; outline: as §1
# [6] = Antiproliferative activity against human EPN10 cells assessed as reduction in cell viability incubated for 144 hrs by MTT assay; type: functional, cell-based; settings: EPN10, 144 h; outline: as §1
# [7] = tested on: BXD-1425EPN; assay: Induction of cell death in human BXD-1425EPN cells incubated for 144 hrs by LDH release assay; type: functional, cell-based
# Outline: (§2)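 LDH cytotoxicity kit read-out of cell death after 144 hrs of decitabine or vehicle exposure. Cells were plated in 96 wells and left overnight before dosing, with decitabine replenished at 24 and 48 hrs. Triplicates in three independent repeats. All drugs were dissolved in DMSO.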
# [8] = tested on: DKFZ-EP1; assay: Induction of cell death in human DKFZ-EP1 cells incubated for 144 hrs by LDH release assay; type: functional, cell-based; outline: as §2
# [9] = tested on: EPN1; assay: Induction of cell death in human EPN1 cells incubated for 144 hrs by LDH release assay; type: functional, cell-based; outline: as §2
# [10] = tested on: EPN9; assay: Induction of cell death in human EPN9 cells incubated for 144 hrs by LDH release assay; type: functional, cell-based; outline: as §2
# [11] = molecular target: Histone-lysine N-methyltransferase EZH2 (Homo sapiens) (UniProt Q15910); assay: Inhibition of EZH2 in human EPN9 cells assessed as increase in cell death incubated for 120 hrs by LDH release assay; type: cell-based
# Outline: (§3)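 GSK343 or vehicle was added to cells plated in 96 wells the previous day. Drug was replenished after 72 hrs, and cell death was measured by LDH release kit at 120 hrs. Each condition in triplicate, three independent repeats.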
# [12] = molecular target: Histone-lysine N-methyltransferase EZH2 (Homo sapiens) (UniProt Q15910); assay: Inhibition of EZH2 in human EPN1 cells assessed as increase in cell death incubated for 120 hrs by LDH release assay; type: cell-based; outline: as §3
# [13] = molecular target: Histone-lysine N-methyltransferase EZH2 (Homo sapiens) (UniProt Q15910); assay: Inhibition of EZH2 in human BXD-1425EPN cells assessed as increase in cell death incubated for 120 hrs by LDH release assay; type: cell-based; outline: as §3
# [14] = molecular target: Histone-lysine N-methyltransferase EZH2 (Homo sapiens) (UniProt Q15910); assay: Inhibition of EZH2 in human DKFZ-EP1 cells assessed as increase in cell death incubated for 120 hrs by LDH release assay; type: cell-based; outline: as §3
# [15] = molecular target: Histone-lysine N-methyltransferase EZH2 (Homo sapiens) (UniProt Q15910); assay: Inhibition of EZH2 in human DKFZ-EP1 cells assessed as increase in decitabine induced cytotoxicity at 2.5 to 40 uM measured after 96 hrs in presence of decitabine by MTT assay; type: cell-based; settings: dose 2.5-40 µM
# Outline: (§4)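 Cells were pretreated 48 hrs with decitabine, then GSK343 was added and incubation continued for a further 96 hrs before MTT viability was read. Drugs were at a fixed ratio from single-agent IC50s (0.125–4 times IC50). Triplicates, three independent repeats, % versus vehicle.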
# [16] = molecular target: Histone-lysine N-methyltransferase EZH2 (Homo sapiens) (UniProt Q15910); assay: Inhibition of EZH2 in human BXD-1425EPN cells assessed as increase in decitabine induced cytotoxicity at 2.5 to 80 uM measured after 96 hrs in presence of decitabine by MTT assay; type: cell-based; settings: dose 2.5-80 µM; outline: as §4
# [17] = molecular target: Histone-lysine N-methyltransferase EZH2 (Homo sapiens) (UniProt Q15910); assay: Inhibition of EZH2 in human EPN1 cells assessed as increase in decitabine induced cytotoxicity at 2.5 to 80 uM measured after 96 hrs in presence of decitabine by MTT assay; type: cell-based; settings: dose 2.5-80 µM; outline: as §4
# [18] = molecular target: Histone-lysine N-methyltransferase EZH2 (Homo sapiens) (UniProt Q15910); assay: Inhibition of EZH2 in human EPN9 cells assessed as increase in decitabine induced cytotoxicity at 2.5 to 80 uM measured after 96 hrs in presence of decitabine by MTT assay; type: cell-based; settings: dose 2.5-80 µM; outline: as §4
# [19] = Cytotoxicity against human fetal NSC assessed as reduction in cell vaibility incubated for 48 hrs by alamar blue assay; settings: human fetal neural stem cells (NSC)
# [20] = molecular target: Histone-lysine N-methyltransferase EZH2 (Homo sapiens) (UniProt Q15910); assay: Inhibition of EZH2 in human EPN1 cells assessed as decrease in cell viability at 2.5 to 80 uM incubated for 72 hrs in presence of vorinostat by MTT assay; settings: dose 2.5-80 µM
# [21] = molecular target: Histone-lysine N-methyltransferase EZH2 (Homo sapiens) (UniProt Q15910); assay: Inhibition of EZH2 in human BXD-1425EPN cells assessed as decrease in cell viability at 2.5 to 80 uM incubated for 72 hrs in presence of vorinostat by MTT assay; settings: dose 2.5-80 µM
# Histone-lysine N-methyltransferase EZH2 (Homo sapiens), sequence (Q15910 whole entry, looked up): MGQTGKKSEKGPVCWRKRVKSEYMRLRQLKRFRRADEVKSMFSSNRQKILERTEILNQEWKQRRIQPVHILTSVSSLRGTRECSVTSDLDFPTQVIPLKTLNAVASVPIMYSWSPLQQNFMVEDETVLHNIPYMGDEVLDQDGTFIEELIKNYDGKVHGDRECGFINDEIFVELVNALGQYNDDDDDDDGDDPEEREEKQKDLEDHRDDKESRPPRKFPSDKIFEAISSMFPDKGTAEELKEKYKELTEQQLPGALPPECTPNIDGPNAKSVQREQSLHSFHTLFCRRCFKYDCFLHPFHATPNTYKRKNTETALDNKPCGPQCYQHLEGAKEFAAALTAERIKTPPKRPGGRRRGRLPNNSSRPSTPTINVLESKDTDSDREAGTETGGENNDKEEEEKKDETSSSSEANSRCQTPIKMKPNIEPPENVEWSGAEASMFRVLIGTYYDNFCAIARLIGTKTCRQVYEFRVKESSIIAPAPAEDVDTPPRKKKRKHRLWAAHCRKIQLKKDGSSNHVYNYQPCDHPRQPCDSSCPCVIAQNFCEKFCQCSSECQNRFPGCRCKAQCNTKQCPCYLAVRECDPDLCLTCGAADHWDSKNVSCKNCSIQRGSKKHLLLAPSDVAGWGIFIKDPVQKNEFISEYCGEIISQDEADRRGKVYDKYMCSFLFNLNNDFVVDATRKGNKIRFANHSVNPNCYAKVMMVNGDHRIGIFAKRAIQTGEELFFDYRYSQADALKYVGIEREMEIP
compound,measurement,setting,value
Nc1ncn([C@H]2C[C@H](O)[C@@H](CO)O2)c(=O)n1 [DECITABINE],IC50,[1],400 nM
same,IC50,[2],≥ 50 nM
same,IC50,[3],≥ 50 nM
same,IC50,[4],50 nM
same,IC50,[5],≥ 50 nM
same,IC50,[6],≥ 50 nM
same,Activity,[7],inactive
same,Activity,[8],inactive
same,Activity,[9],inactive
same,Activity,[10],inactive
CCCc1cc(C)[nH]c(=O)c1CNC(=O)c1cc(-c2ccnc(N3CCN(C)CC3)c2)cc2c1cnn2C(C)C,inhibition,[11],Active
same,inhibition,[12],Active
same,inhibition,[13],Active
same,inhibition,[14],Active
same,inhibition,[15],inactive
same,inhibition,[16],inactive
same,inhibition,[17],inactive
same,inhibition,[18],inactive
same,IC50 at 48 h,[19],9 µM
same,inhibition,[20],Active
same,inhibition,[21],Active
Cc1[nH]c2ccccc2c1CCNCc1ccc(/C=C/C(=O)NO)cc1 [PANOBINOSTAT],IC50 at 48 h,[19],0.08 µM
